pIC50: −log10 of the molar value.

We go through 23 compounds from ChEMBL document CHEMBL3351348, “Synthesis and biological evaluation of new simple indolic non peptidic HIV Protease inhibitors: the effect of different substitution patterns” (Bioorg Med Chem, 2014).

A short description of the first assay: Inhibition of HIV Protease using Abz-Thr-Ile-Nle-Phe(NO2)-Gln-Arg as fluorogenic substrate by fluorimetry. Also on record: species or system Human immunodeficiency virus.
Details: not given; call rule not given here
In a few lines: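 Commercial HIV-PR at 10 nm final, in pH 5.5 MES buffer (100 mM MES/NaOH, 400 mM NaCl, 1 mM EDTA, 1 mM DTT), 25 °C thermostated cuvette. Substrate at 30 μM final. Excitation 325 nm, emission 420 nm. Enzyme added after 1.5 min and inhibitor (DMSO stock) after a further 1 min, then read 10 min. IC50 from initial rates over several inhibitor concentrations, at least three independent experiments.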
Turning to `CC(C)CN(C[C@@H](O)CNc1ccc2[nH]ccc2c1)S(=O)(=O)c1ccc([N+](=O)[O-])cc1`, the IC50 result is given as “Not Active”.

The assay is the same for the next values; noted with them: read-out: IC50.
In the case of `CC(C)(C)NC(=O)[C@@H]1C[C@@H]2CCCC[C@@H]2CN1C[C@@H](O)COC(=O)Nc1ccc2[nH]ccc2c1`, the negative-log IC50 (pIC50) is 3.22.

On to `COc1ccc(S(=O)(=O)N(CC(C)C)C[C@@H](O)CNc2ccc3[nH]ccc3c2)cc1OC`, for which the pIC50 was 2.36. As to `CC(C)(C)NC(=O)[C@@H]1C[C@@H]2CCCC[C@@H]2CN1C[C@@H](O)COc1ccc2[nH]ccc2c1`, the pIC50 was 4.85. Still for that read-out and setting: in the case of `COc1ccc(S(=O)(=O)N(CC(C)C)C[C@@H](O)COc2cccc3[nH]ccc23)cc1OC` it was 3.47; in that of `CC(C)CN(C[C@@H](O)COc1cccc2[nH]ccc12)S(=O)(=O)c1ccc([N+](=O)[O-])cc1`, 3.46; in that of `CC(C)(C)NC(=O)[C@@H]1C[C@@H]2CCCC[C@@H]2CN1C[C@@H](O)CNc1ccc2[nH]ccc2c1`, 3.75. For the compound `CC(C)CN(C[C@@H](O)CNc1cccc2[nH]ccc12)S(=O)(=O)c1ccc([N+](=O)[O-])cc1`, the pIC50 is 2.58. For the compound `CC(C)(C)NC(=O)[C@@H]1C[C@@H]2CCCC[C@@H]2CN1C[C@@H](O)COc1ccc2cc[nH]c2c1`, the pIC50 was 3.86.

In the case of `CC(C)CN(C[C@@H](O)COc1ccc2[nH]ccc2c1)S(=O)(=O)c1ccc([N+](=O)[O-])cc1`, the negative logarithm of the IC50 (pIC50) was 5.00. As to `COc1ccc(S(=O)(=O)N(CC(C)C)C[C@@H](O)CNc2cccc3[nH]ccc23)cc1OC`, the pIC50 is 3.47. For the compound `CC(C)(C)NC(=O)[C@@H]1C[C@@H]2CCCC[C@@H]2CN1C[C@@H](O)COc1cccc2[nH]ccc12`, the pIC50 is 4.62. On to `CC(C)CN(C[C@@H](O)COc1ccc2cc[nH]c2c1)S(=O)(=O)c1ccc([N+](=O)[O-])cc1`, for which the pIC50 is 4.34. Take `COc1ccc(S(=O)(=O)N(CC(C)C)C[C@@H](O)COC(=O)Nc2ccc3[nH]ccc3c2)cc1`: the pIC50 was 5.10. In the case of `CC(C)(C)NC(=O)[C@@H]1C[C@@H]2CCCC[C@@H]2CN1C[C@@H](O)CNc1cccc2[nH]ccc12`, the pIC50 was 3.80.

For the compound `CC(C)(C)NC(=O)[C@@H]1C[C@@H]2CCCC[C@@H]2CN1C[C@@H](O)COC(=O)Nc1cccc2[nH]ccc12`, the pIC50 is 4.30. The same measure, in the same setting: in the case of `CC(C)CN(C[C@@H](O)COC(=O)Nc1cccc2[nH]ccc12)S(=O)(=O)c1ccc([N+](=O)[O-])cc1` it was 4.14. For `COc1ccc(S(=O)(=O)N(CC(C)C)C[C@@H](O)COc2ccc3[nH]ccc3c2)cc1OC`, the pIC50 is 6.00. `CC(C)CN(C[C@@H](O)COC(=O)Nc1ccc2[nH]ccc2c1)S(=O)(=O)c1ccc([N+](=O)[O-])cc1`: the pIC50 is 5.70. Same read-out and setting: in the case of `COc1ccc(S(=O)(=O)N(CC(C)C)C[C@@H](O)COc2ccc3cc[nH]c3c2)cc1OC` it was 3.46; in that of `CC(C)CN(C[C@@H](O)COc1ccc2[nH]ccc2c1)S(=O)(=O)c1ccc(N)cc1`, 4.92; in that of `COc1ccc(S(=O)(=O)N(CC(C)C)C[C@@H](O)COC(=O)Nc2ccc3[nH]ccc3c2)cc1OC`, 2.85. Consider `COc1ccc(S(=O)(=O)N(CC(C)C)C[C@@H](O)COC(=O)Nc2cccc3[nH]ccc23)cc1OC`, for which the pIC50 is 3.21.

A word on the pIC50: it is −log10 of the IC50, conventionally taken in molar units.
